Source: ChEMBL document CHEMBL2157961, “Optimisation of pharmacokinetic properties in a neutral series of 11β-HSD1 inhibitors” (Bioorg Med Chem Lett, 2012)
Converted amounts (≈) assume the structure as drawn.

Legend:
[1] = Lipophilicity, log D of the compound at pH 7.4; type: physicochemical; conditions: buffer
[2] = Oral bioavailability in dog at 1 mg/kg; type: ADME, organism-based, Canis lupus familiaris; conditions: in vivo
[3] = Cmax in dog at 1 mg/kg, po and iv; type: ADME, organism-based, Canis lupus familiaris; parameters: dose 1 mg/kg, route oral; conditions: in vivo
Canis familiaris = test: Volume of distribution at steady state in dog at 1 mg/kg, po and iv; type: ADME, organism-based, Canis lupus familiaris; parameters: dose 1 mg/kg, route oral; conditions: in vivo
[4] = Oral bioavailability in rat; type: ADME, organism-based; conditions: in vivo
[5] = Apparent permeability across apical to basolateral side in MDCK cells at 10 uM; type: ADME, cell-based, Canis lupus familiaris; conditions: dog
Method in brief: (§1)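 Test compound at […] incubated on cultured MDCK cell monolayers. Apparent permeability measured in both directions, apical to basolateral and basolateral to apical.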

[6] = Aqueous solubility in phosphate buffer at pH 7.4 after 24 hrs; type: physicochemical
Method in brief: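 Solubility measured on crystalline material in aqueous phosphate buffer, pH 7.4, after 24 h at 25 °C.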

[7] = Apparent permeability across basolateral to apical side in MDCK cells at 10 uM; type: ADME, cell-based, Canis lupus familiaris; conditions: dog; method in brief: as §1

`Cc1ncc(C(=O)N[C@H]2C3CC4CC2C[C@](O)(C4)C3)c(CC2CC2)n1` gave a logD [1] of 1.2.

With `CC1(c2nc(N3CCOCC3)ncc2C(=O)N[C@H]2C3CC4CC2C[C@](O)(C4)C3)CC1` the logD [1] was 1.8.

With `CCCSc1nc(C)ccc1C(=O)N[C@H]1C2CC3CC1C[C@](O)(C3)C2` the logD [1] was 2.8, the bioavailability [2] was 5% and the Cmax [3] was 150 nM. It also gave a Vdss (Canis familiaris) of 0.4 L/kg and a bioavailability [4] of 63%.

For `CCCSc1nc(N2CCOCC2)ncc1C(=O)N[C@H]1C2CC3CC1C[C@](O)(C3)C2`, the logD [1] was 2.8, the bioavailability [2] was 10% and the Cmax [3] was 40 nM. For the same compound, the Vdss (Canis familiaris) was 0.7 L/kg and the bioavailability [4] was 83%.

Work on `Cc1ccc(C(=O)N[C@H]2C3CC4CC2C[C@](O)(C4)C3)c(C2CC2)n1` yielded a logD [1] of 1.6, a bioavailability [2] of 37% and a Cmax [3] of 260 nM. The Vdss (Canis familiaris) was 0.3 L/kg and the bioavailability [4] was 75%.

`O=C(N[C@H]1C2CC3CC1C[C@](O)(C3)C2)c1cnc(N2CCOCC2)nc1C1CC1` showed a logD [1] of 2.1, a bioavailability [2] of 100% and a Papp A→B at 10 µM [5] of 19 ×10⁻⁶ cm/s. It also gave a Cmax [3] of 360 nM, a Vdss (Canis familiaris) of 0.9 L/kg and a solubility at 24 h [6] of 240 µM (≈ 95.6 µg/mL). It also gave a bioavailability [4] of 100% and a Papp B→A at 10 µM [7] of 30 ×10⁻⁶ cm/s.

In the case of `O=C(N[C@H]1C2CC3CC1C[C@](O)(C3)C2)c1cnc(N2CCOCC2)nc1C1CCCC1`, the logD [1] is reported as 3 and the bioavailability [4] is reported as 67%.

Compound `CCCOc1nc(N2CCOCC2)ccc1C(=O)N[C@H]1C2CC3CC1C[C@](O)(C3)C2` has a logD [1] of 3.8 and a bioavailability [4] of 31%.

Work on `Cc1nc(N2CCOCC2)ncc1C(=O)N[C@H]1C2CC3CC1C[C@](O)(C3)C2` yielded a logD [1] of 1.2.

Compound `Cc1ncc(C(=O)N[C@H]2C3CC4CC2C[C@](O)(C4)C3)c(CC(C)C)n1` has a logD [1] of 1.4 and a bioavailability [4] of 100%.

`CCCSc1nc(N(C)C)ccc1C(=O)N[C@H]1C2CC3CC1C[C@](O)(C3)C2` showed a logD [1] of 3.8 and a bioavailability [4] of 24%.

With `CCCSc1nc(NC)ncc1C(=O)N[C@H]1C2CC3CC1C[C@](O)(C3)C2` the logD [1] was 2.9.

With `CCCSc1nc(C)ncc1C(=O)N[C@H]1C2CC3CC1C[C@](O)(C3)C2` the logD [1] was 2.5, the bioavailability [2] was 110% and the Cmax [3] was 490 nM. It also gave a Vdss (Canis familiaris) of 0.3 L/kg and a bioavailability [4] of 74%.

`Cc1ncc(C(=O)N[C@H]2C3CC4CC2C[C@](O)(C4)C3)c(C2CCCC2)n1` gave a logD [1] of 2, a bioavailability [2] of 58% and a Cmax [3] of 170 nM. The Vdss (Canis familiaris) was 0.9 L/kg and the bioavailability [4] was 77%.

For `Cc1ncc(C(=O)N[C@H]2C3CC4CC2C[C@](O)(C4)C3)c(C2CC2)n1`, the logD [1] was 1.2.

`Cc1ncc(C(=O)N[C@H]2C3CC4CC2C[C@](O)(C4)C3)c(-c2ccccc2)n1` gave a logD [1] of 1.1.

Work on `CCCSc1nc(N2CCOCC2)ccc1C(=O)N[C@H]1C2CC3CC1C[C@](O)(C3)C2` yielded a logD [1] of 2.9, a bioavailability [2] of 0% and a Vdss (Canis familiaris) of 0.5 L/kg. For the same compound, the bioavailability [4] was 64%.

Work on `CCCCc1nc(C)ncc1C(=O)N[C@H]1C2CC3CC1C[C@](O)(C3)C2` yielded a logD [1] of 1.6 and a bioavailability [4] of 98%.

For `CCCSc1nc(NC)ccc1C(=O)N[C@H]1C2CC3CC1C[C@](O)(C3)C2`, the logD [1] was 3.3 and the bioavailability [4] was 30%.

`CCCSc1ncncc1C(=O)N[C@H]1C2CC3CC1C[C@](O)(C3)C2` gave a logD [1] of 2 and a bioavailability [4] of 0%.

In the case of `CCCOc1nc(N2CCOCC2)ncc1C(=O)N[C@H]1C2CC3CC1C[C@](O)(C3)C2`, the logD [1] is reported as 3 and the bioavailability [4] is reported as 36%.

Compound `O=C(N[C@H]1C2CC3CC1C[C@](O)(C3)C2)c1cnc(N2CCOCC2)nc1C1CCCCC1` has a logD [1] of 3.2 and a bioavailability [4] of 31%.

Work on `O=C(N[C@H]1C2CC3CC1C[C@](O)(C3)C2)c1cnc(N2CCOCC2)nc1C1CCC1` yielded a logD [1] of 2.4 and a bioavailability [4] of 45%.

For `O=C(N[C@H]1C2CC3CC1C[C@](O)(C3)C2)c1ccc(N2CCOCC2)nc1C1CC1`, the logD [1] was 2, the bioavailability [2] was 25% and the Cmax [3] was 40 nM. For the same compound, the Vdss (Canis familiaris) was 0.6 L/kg and the bioavailability [4] was 100%.

With `CC(C)(C)c1nc(N2CCOCC2)ncc1C(=O)N[C@H]1C2CC3CC1C[C@](O)(C3)C2` the logD [1] was 2.6 and the bioavailability [4] was 100%.

For `Cc1ncc(C(=O)N[C@H]2C3CC4CC2C[C@](O)(C4)C3)c(C(C)(C)C)n1`, the logD [1] was 1.9 and the bioavailability [4] was 84%.

Compound `Cc1ncc(C(=O)N[C@H]2C3CC4CC2C[C@](O)(C4)C3)c(CC2CCCC2)n1` has a logD [1] of 2.1 and a bioavailability [4] of 50%.

Work on `CCCSc1nc(N(C)C)ncc1C(=O)N[C@H]1C2CC3CC1C[C@](O)(C3)C2` yielded a logD [1] of 3.4.
